Tests used:
[1] = system: A-375; test: Photocytotoxicity against human A375 cells assessed as cell viability after 24 hrs in presence of light irradiation by MTT assay; format: functional, cell-based; conditions: A-375, light or radiation study
Outline: (§1)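 A375 (DMEM) or OE19 (RPMI 1640) cells were plated overnight and given sensitizer at 1 nM–10 μM, diluted from a 1 mg/mL DMSO stock, with a 1% DMSO vehicle control. After 24 h dark incubation at 37 °C, cells were PBS-washed and refed.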

[2] = system: OE19; test: Photocytotoxicity against human OE19 cells assessed as cell viability after 24 hrs in presence of light irradiation by MTT assay; format: functional, cell-based; conditions: OE19, light or radiation study; outline: as §1
[3] = system: A-375; test: Cytotoxicity against human A375 cells assessed as cell viability measured after 24 hrs by MTT assay; format: cell-based; conditions: A-375, 24 h
Outline: (§2)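 Dark control run in A375 (DMEM) or OE19 (RPMI 1640) cells, plated overnight. Sensitizers were diluted from a 1 mg/mL DMSO stock and given at 1 nM–10 μM, with a 1% DMSO vehicle control. Cells were incubated 24 h at 37 °C in the dark, PBS-washed, refed and not irradiated. Read-out was MTT (0.5 mg/mL, 4 h) with formazan dissolved in HCl/isopropanol, as % of vehicle; IC50 taken from dose–response curves.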

[4] = system: OE19; test: Cytotoxicity against human OE19 cells assessed as cell viability measured after 24 hrs by MTT assay; format: cell-based; conditions: OE19, 24 h; outline: as §2
[5] = Drug uptake in human A375 cells at 500 nM incubated for 24 hrs by fluorescence emission spectroscopic analysis; format: ADME, cell-based; conditions: a-375, 24 h, 0.5 µM
Outline: (§3)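 Cells (5 × 10^5) were exposed to 500 nM sensitizer for 24 h in the dark, then PBS-washed, disrupted in DMSO, scraped and centrifuged. Supernatant fluorescence was read with excitation at 405 and 420 nm. Intracellular concentration was calculated from a calibration curve of each sensitizer in DMSO; mean ± SE.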

[6] = Drug uptake in human OE19 cells at 500 nM incubated for 24 hrs by fluorescence emission spectroscopic analysis; format: ADME, cell-based; conditions: oe19, 24 h, 0.5 µM; outline: as §3

| Structure (SMILES) | IC50 [1] [µM] | IC50 [2] [µM] | IC50 [3] [µM] | IC50 [4] [µM] | Drug uptake [5] [nM] | Drug uptake [6] [nM] |
| --- | --- | --- | --- | --- | --- | --- |
| OCc1nn2c(c1CO)CC1c3nc(c(-c4c(F)c(F)cc(F)c4F)c4ccc([nH]4)c(-c4c(F)c(F)cc(F)c4F)c4nc(c(-c5c(F)c(F)cc(F)c5F)c5ccc([nH]5)c3-c3c(F)c(F)cc(F)c3F)C=C4)C1C2 (stereo not given) | 0.072 | 0.056 | > 10 | > 10 | 128 |  |
| COC(=O)c1nn2c(c1C(=O)OC)CC1c3nc(c(-c4c(F)c(F)c(NCCOCCO)c(F)c4F)c4ccc([nH]4)c(-c4c(F)c(F)c(NCCOCCO)c(F)c4F)c4nc(c(-c5c(F)c(F)c(NCCOCCO)c(F)c5F)c5ccc([nH]5)c3-c3c(F)c(F)c(NCCOCCO)c(F)c3F)C=C4)C1C2 (stereo not given) | 0.913 | 0.105 | > 10 | > 10 | 148 |  |
| COC(=O)c1nn2c(c1C(=O)OC)CC1c3nc(c(-c4c(F)c(F)c(F)c(F)c4F)c4ccc([nH]4)c(-c4c(F)c(F)c(F)c(F)c4F)c4nc(c(-c5c(F)c(F)c(F)c(F)c5F)c5ccc([nH]5)c3-c3c(F)c(F)c(F)c(F)c3F)C=C4)C1C2 (stereo not given) | 6.68 | 5.61 | > 10 | > 10 |  |  |
| OCCOCCNc1c(F)c(F)c(-c2c3nc(c(-c4c(F)c(F)c(NCCOCCO)c(F)c4F)c4ccc([nH]4)c(-c4c(F)c(F)c(NCCOCCO)c(F)c4F)c4nc(c(-c5c(F)c(F)c(NCCOCCO)c(F)c5F)c5ccc2[nH]5)C2Cc5c(CO)c(CO)nn5CC42)C=C3)c(F)c1F (stereo not given) | 0.013 | 0.027 | > 10 | > 10 | 254 | 202 |
